Data from ChEMBL document CHEMBL2321837, “Discovery of novel inhibitors targeting the Mycobacterium tuberculosis O-acetylserine sulfhydrylase (CysK1) using virtual high-throughput screening” (Bioorg Med Chem Lett, 2013).
In brackets after ≈: the same amount, converted by molar mass.

Experiments:
[1] = target: T1, O-acetylserine sulfhydrylase (Mycobacterium tuberculosis, UniProt P9WP55); experiment: Competitive inhibition of Mycobacterium tuberculosis CysK1
Method in brief: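 Purified CysK1 preincubated 5 min at room temperature with 1:3 serial compound dilutions in 100 mM MOPS pH 7.0 and 2 mM O-acetyl-L-serine, 5% DMSO final. Reaction started with sodium sulphide (1 mM final); aliquots were taken at time intervals. L-cysteine was measured by acid-ninhydrin (96 °C, 10 min) at 560 nm. IC50 came from sigmoid fits of specific activity.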

[2] = target: T1, O-acetylserine sulfhydrylase; experiment: Inhibition of Mycobacterium tuberculosis CysK1 using O-acetyl-L-serine as substrate assessed as L-cycteine formation after 5 mins by spectrophotometric analysis
Method in brief: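 Dose–response: serial 1:3 dilutions prepared in 50% DMSO (final DMSO 5%). Final mix was 100 mM MOPS pH 7.0, 2 mM O-acetyl-L-serine, […] CysK1, preincubated 5 min at room temperature. The reaction was started with sodium sulphide (final 1 mM). Aliquots taken at time intervals were assayed for L-cysteine by acid-ninhydrin. Specific activity vs concentration was fitted to a sigmoid for IC50.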

[3] = system: Mycobacterium tuberculosis; experiment: Antimycobacterial activity against Mycobacterium tuberculosis H37Rv ATCC 27294 assessed as growth inhibition by NCCLS agar dilution method; type: functional
Method in brief: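 M. tuberculosis H37Rv (ATCC27294) agar dilution, compounds 50 to 0.78 µg/mL in duplicates. MIC taken as lowest concentration completely inhibiting growth; isoniazid and ethambutol as reference compounds.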

[4] = Cytotoxicity against HEK293T cells assessed as growth inhibition at 25 uM by MTT assay relative to control; type: cell-based, HEK-293T; settings: human, read-out: GI
[5] = target: O-acetylserine sulfhydrylase (Mycobacterium tuberculosis) (UniProt P9WP55); experiment: Inhibition of Mycobacterium tuberculosis CysK1 using O-acetyl-L-serine as substrate assessed as L-cycteine formation at 100 uM after 5 mins by spectrophotometric analysis relative to control
Method in brief: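 Single-point screen of compounds at 100 µM. Assay mix (MOPS pH 7.0, O-acetyl-L-serine, CysK1) was preincubated 5 min at room temperature, then started with 1 mM sodium sulphide for 20 min. It was stopped with trichloroacetic acid (final 16.6%), then acid-ninhydrin reagent was added and heated at 96 °C for 10 min. After 1:1 ethanol dilution, OD was read at 560 nm; triplicates. Controls were DFSI tetrapeptide (100 µM, 100% inhibition) and no inhibitor (0%).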

[6] = Cytotoxicity against HEK293T cells assessed as growth inhibition at 50 uM by MTT assay relative to control; type: cell-based, HEK-293T; settings: human, read-out: GI

CC[C@H](C)[C@H](NC(=O)[C@H](CO)NC(=O)[C@H](Cc1ccccc1)NC(=O)[C@@H](N)CC(=O)O)C(=O)O
Ki [1]: 5 µM | IC50 [2]: 7.4 µM

Cc1ccccc1C1NC(=O)N=C2C1C(=O)N=C1SC([N+](=O)[O-])=CN12 (stereo not drawn)
MIC [3]: 70 µM (≈ 25 µg/mL) | inhibition at 25 µM [4]: 6% | inhibition [5]: 103% | inhibition at 50 µM [6]: 20.4%

CN(C)c1ccc(C2NC(=O)N=C3C2C(=O)N=C2SC([N+](=O)[O-])=CN23)cc1 (stereo not drawn)
MIC [3]: 32.4 µM (≈ 12.5 µg/mL) | inhibition at 25 µM [4]: 0% | inhibition [5]: 92.7% | inhibition at 50 µM [6]: 4.9%

COc1cc(C2NC(=S)N=C3C2C(=O)N=C2SC([N+](=O)[O-])=CN23)ccc1O (stereo not drawn)
MIC [3]: 123 µM (≈ 50 µg/mL) | inhibition at 25 µM [4]: 0% | inhibition [5]: 89.2% | inhibition at 50 µM [6]: 1.35%

CC[C@@H](CO)NCCN[C@@H](CC)CO [ETHAMBUTOL]
MIC [3]: 4.71 µM (≈ 0.962 µg/mL)

O=C1N=C2C(C(=O)N=C3SC([N+](=O)[O-])=CN32)C(c2ccc(Cl)cc2)N1 (stereo not drawn)
MIC [3]: 66.2 µM (≈ 25 µg/mL) | inhibition at 25 µM [4]: 0% | inhibition [5]: 80% | inhibition at 50 µM [6]: 0%

O=C1N=C2SC([N+](=O)[O-])=CN2C2=NC(=S)NC(c3ccc(F)cc3)C12 (stereo not drawn)
MIC [3]: 16.6 µM (≈ 6.26 µg/mL) | inhibition at 25 µM [4]: 30.6% | inhibition [5]: 60% | inhibition at 50 µM [6]: 43.4%

O=C1N=C2SC([N+](=O)[O-])=CN2C2=NC(=S)NC(c3ccc(Cl)cc3)C12 (stereo not drawn)
MIC [3]: 15.9 µM (≈ 6.26 µg/mL) | inhibition at 25 µM [4]: 7.4% | inhibition [5]: 102% | inhibition at 50 µM [6]: 14.6%

O=C1N=C2C(C(=O)N=C3SC([N+](=O)[O-])=CN32)C(c2ccccc2[N+](=O)[O-])N1 (stereo not drawn)
MIC [3]: 129 µM (≈ 50 µg/mL) | inhibition at 25 µM [4]: 0% | inhibition [5]: 93% | inhibition at 50 µM [6]: 0%

O=C1N=C2SC([N+](=O)[O-])=CN2C2=NC(=S)NC(c3ccccc3C(F)(F)F)C12 (stereo not drawn)
MIC [3]: 7.3 µM (≈ 3.12 µg/mL) | inhibition at 25 µM [4]: 27.7% | inhibition [5]: 89.4% | inhibition at 50 µM [6]: 52.2%

COc1cc(C2NC(=O)N=C3C2C(=O)N=C2SC([N+](=O)[O-])=CN23)ccc1O (stereo not drawn)
MIC [3]: 128 µM (≈ 50 µg/mL) | inhibition at 25 µM [4]: 0% | inhibition [5]: 90.5% | inhibition at 50 µM [6]: 0%

O=C1N=C2SC([N+](=O)[O-])=CN2C2=NC(=S)NC(c3ccccc3[N+](=O)[O-])C12 (stereo not drawn)
IC50 [2]: 30.3 µM | MIC [3]: 30.9 µM (≈ 12.5 µg/mL) | inhibition at 25 µM [4]: 1% | inhibition [5]: 11.3% | inhibition at 50 µM [6]: 8.7%

O=C1N=C2C(C(=O)N=C3SC([N+](=O)[O-])=CN32)C(c2ccc(F)cc2)N1 (stereo not drawn)
MIC [3]: 17.3 µM (≈ 6.25 µg/mL) | inhibition at 25 µM [4]: 5.4% | inhibition [5]: 100% | inhibition at 50 µM [6]: 10.7%

Cc1ccc(C2NC(=S)N=C3C2C(=O)N=C2SC([N+](=O)[O-])=CN23)cc1 (stereo not drawn)
MIC [3]: 67 µM (≈ 25 µg/mL) | inhibition at 25 µM [4]: 0% | inhibition [5]: 106% | inhibition at 50 µM [6]: 14.7%

O=C1N=C2C(C(=O)N=C3SC([N+](=O)[O-])=CN32)C(c2ccc(Br)cc2)N1 (stereo not drawn)
MIC [3]: 29.6 µM (≈ 12.5 µg/mL) | inhibition at 25 µM [4]: 6.1% | inhibition [5]: 89.1% | inhibition at 50 µM [6]: 11.2%

Cc1ccc(C2NC(=O)N=C3C2C(=O)N=C2SC([N+](=O)[O-])=CN23)cc1 (stereo not drawn)
MIC [3]: 70 µM (≈ 25 µg/mL) | inhibition at 25 µM [4]: 0% | inhibition [5]: 57.7% | inhibition at 50 µM [6]: 0%

COc1ccc(C2NC(=S)N=C3C2C(=O)N=C2SC([N+](=O)[O-])=CN23)cc1 (stereo not drawn)
IC50 [2]: 22.7 µM | MIC [3]: 32.1 µM (≈ 12.5 µg/mL) | inhibition at 25 µM [4]: 0.2% | inhibition [5]: 9.1% | inhibition at 50 µM [6]: 14.6%

O=C1N=C2SC([N+](=O)[O-])=CN2C2=NC(=S)NC(c3cccc(Br)c3)C12 (stereo not drawn)
MIC [3]: 7.1 µM (≈ 3.11 µg/mL) | inhibition at 25 µM [4]: 6% | inhibition [5]: 39.9% | inhibition at 50 µM [6]: 13.5%

O=C1N=C2SC([N+](=O)[O-])=CN2C2=NC(=S)NC(c3ccccc3)C12 (stereo not drawn)
MIC [3]: 69.6 µM (≈ 25 µg/mL) | inhibition at 25 µM [4]: 0% | inhibition [5]: 90.4% | inhibition at 50 µM [6]: 25.3%

O=C1N=C2C(C(=O)N=C3SC([N+](=O)[O-])=CN32)C(c2ccccc2O)N1 (stereo not drawn)
MIC [3]: 69.6 µM (≈ 25 µg/mL) | inhibition at 25 µM [4]: 0% | inhibition [5]: 107% | inhibition at 50 µM [6]: 0%

O=C1N=C2C(C(=O)N=C3SC([N+](=O)[O-])=CN32)C(c2ccccc2C(F)(F)F)N1 (stereo not drawn)
IC50 [2]: 17.7 µM | MIC [3]: 7.6 µM (≈ 3.13 µg/mL) | inhibition at 25 µM [4]: 5.7% | inhibition [5]: 13.8% | inhibition at 50 µM [6]: 13.1%

NNC(=O)c1ccncc1 [ISONIAZID]
MIC [3]: 0.72 µM (≈ 0.0987 µg/mL)

O=C1N=C2SC([N+](=O)[O-])=CN2C2=NC(=S)NC(c3ccc(Br)cc3)C12 (stereo not drawn)
MIC [3]: 28.5 µM (≈ 12.5 µg/mL) | inhibition at 25 µM [4]: 2.5% | inhibition [5]: 65.6% | inhibition at 50 µM [6]: 6.5%

O=C1N=C2C(C(=O)N=C3SC([N+](=O)[O-])=CN32)C(c2cccc(Br)c2)N1 (stereo not drawn)
MIC [3]: 14.8 µM (≈ 6.25 µg/mL) | inhibition at 25 µM [4]: 0% | inhibition [5]: 60.1% | inhibition at 50 µM [6]: 2.8%

O=C1N=C2SC([N+](=O)[O-])=CN2C2=NC(=S)NC(c3ccc([N+](=O)[O-])cc3)C12 (stereo not drawn)
MIC [3]: 61.8 µM (≈ 25 µg/mL) | inhibition at 25 µM [4]: 1.64% | inhibition [5]: 70.6% | inhibition at 50 µM [6]: 6.6%

O=C1N=C2C(C(=O)N=C3SC([N+](=O)[O-])=CN32)C(c2c(Cl)cccc2Cl)N1 (stereo not drawn)
MIC [3]: 121 µM (≈ 50 µg/mL) | inhibition at 25 µM [4]: 0% | inhibition [5]: 57.8% | inhibition at 50 µM [6]: 0%

O=C1N=C2SC([N+](=O)[O-])=CN2C2=NC(=S)NC(c3ccccc3O)C12 (stereo not drawn)
MIC [3]: 33.3 µM (≈ 12.5 µg/mL) | inhibition at 25 µM [4]: 0.1% | inhibition [5]: 68.8% | inhibition at 50 µM [6]: 12%

Cc1ccccc1C1NC(=S)N=C2C1C(=O)N=C1SC([N+](=O)[O-])=CN12 (stereo not drawn)
IC50 [2]: 17.7 µM | MIC [3]: 33.5 µM (≈ 12.5 µg/mL) | inhibition at 25 µM [4]: 3.6% | inhibition [5]: 15.9% | inhibition at 50 µM [6]: 18.8%

COc1ccc(C2NC(=O)N=C3C2C(=O)N=C2SC([N+](=O)[O-])=CN23)cc1 (stereo not drawn)
MIC [3]: 134 µM (≈ 50 µg/mL) | inhibition at 25 µM [4]: 0% | inhibition [5]: 93.9% | inhibition at 50 µM [6]: 7.3%

O=C1N=C2C(C(=O)N=C3SC([N+](=O)[O-])=CN32)C(c2ccc([N+](=O)[O-])cc2)N1 (stereo not drawn)
MIC [3]: 129 µM (≈ 50 µg/mL) | inhibition at 25 µM [4]: 2.6% | inhibition [5]: 54.7% | inhibition at 50 µM [6]: 9.4%

O=C1N=C2C(C(=O)N=C3SC([N+](=O)[O-])=CN32)C(c2ccccc2)N1 (stereo not drawn)
MIC [3]: > 146 µM | inhibition at 25 µM [4]: 1.6% | inhibition [5]: 84.1% | inhibition at 50 µM [6]: 3.8%

O=C1N=C2SC([N+](=O)[O-])=CN2C2=NC(=S)NC(c3c(Cl)cccc3Cl)C12 (stereo not drawn)
MIC [3]: 58.4 µM (≈ 25 µg/mL) | inhibition at 25 µM [4]: 21.3% | inhibition [5]: 113% | inhibition at 50 µM [6]: 30.7%

CN(C)c1ccc(C2NC(=S)N=C3C2C(=O)N=C2SC([N+](=O)[O-])=CN23)cc1 (stereo not drawn)
MIC [3]: 15.5 µM (≈ 6.24 µg/mL) | inhibition at 25 µM [4]: 8% | inhibition [5]: 100% | inhibition at 50 µM [6]: 26.8%
